The text below walks through data of ChEMBL document CHEMBL5247578, “Effective synthesis of benzimidazoles-imidazo[1,2-a]pyrazine conjugates: A comparative study of mono-and bis-benzimidazoles for antitumor activity” (Eur J Med Chem, 2019).

For test [1], the system named is Calf thymus DNA. Briefly: Binding affinity to calf thymus DNA assessed as quenching constant at temperature of 318 K by fluorescence spectroscopic method. It is filed as nucleic-acid assay. As to conditions: Bos taurus.
Test [2] deals with Calf thymus DNA. Briefly: Binding affinity to calf thymus DNA assessed as gibbs free energy change at temperature of 298 K by Van't Hoff plot analysis. It is filed as nucleic-acid assay. As to conditions: Bos taurus.
Test [3] concerns NCI/ADR-RES. Nature of the test: Antiproliferative activity against human NCI/ADR-RES cells assessed as cell growth at 0.0001 M incubated for 48 hrs by SRB assay relative to control. The format is functional. As to conditions: read-out: Activity.
Test [4] concerns Calf thymus DNA. Briefly: Binding affinity to calf thymus DNA assessed as DNA intercalation by measuring Stem-Volmer quenching constant at temperature of 308 K by fluorescence spectroscopic method. The format is nucleic-acid assay. Conditions: Bos taurus.
The test system of the next test is UACC-257. Nature of the test: Antiproliferative activity against human UACC-257 cells assessed as cell growth inhibition by measuring lethal concentration incubated for 48 hrs by sulforhodamine B assay. The format is functional. As to conditions: read-out: LC50 (the source's name). In short, it runs like this:
(§1)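 NCI-60 five-dose screen (10^-4 to 10^-8 M, 10-fold dilutions; DMSO stocks). Cells in RPMI 1640 with 5% FBS and 2 mM L-glutamine, preincubated 24 h, then exposed 48 h at 37 °C, 5% CO2. Fixed with cold TCA, stained with 0.4% SRB, absorbance read at 515 nm. Time-zero plates used as reference. LC50 taken from [(Ti-Tz)/Tz]×100 […].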

The next test relates to MOLT-4. Briefly: Antiproliferative activity against human MOLT-4 cells assessed as cell growth at 0.00001 M incubated for 48 hrs by SRB assay relative to control. The format is functional. As to conditions: read-out: Activity.
Test [5] has as its system SW-620. Nature of the test: Growth inhibition against human SW620 cells assessed as total growth inhibitory concentration incubated for 48 hrs by sulforhodamine B assay. It is filed as functional.
The test system of another test is SN12C. Nature of the test: Antiproliferative activity against human SN12C cells assessed as cell growth at 0.0001 M incubated for 48 hrs by SRB assay relative to control. It is filed as functional. As to conditions: read-out: Activity.
Test [6] relates to Calf thymus DNA. Briefly: Binding affinity to calf thymus DNA assessed as DNA intercalation by measuring Stem-Volmer quenching constant at temperature of 318 K by fluorescence spectroscopic method. Conditions: Bos taurus. It is filed as nucleic-acid assay.
For the next test, the system named is HCT-15. Briefly: Growth inhibition against human HCT-15 cells assessed as total growth inhibitory concentration incubated for 48 hrs by sulforhodamine B assay. The format is functional.
The next test concerns SK-MEL-5. Nature of the test: Antiproliferative activity against human SK-MEL-5 cells assessed as cell growth inhibition by measuring lethal concentration incubated for 48 hrs by sulforhodamine B assay. The format is functional. Conditions: read-out: LC50 (the source's name).
For test [7], the system named is Calf thymus DNA. Nature of the test: Binding affinity to calf thymus DNA assessed as fluorescence quenching intensity at 5 uM at temperature of 318 K by fluorescence spectroscopic method relative to control. It is filed as nucleic-acid assay. As to conditions: Bos taurus.
Test [8] concerns SW-620. Briefly: Antiproliferative activity against human SW620 cells assessed as cell growth at 0.00001 M incubated for 48 hrs by SRB assay relative to control. It is filed as functional. As to conditions: read-out: Activity.
For the next test, the system named is M14. Nature of the test: Growth inhibition against human M14 cells assessed as total growth inhibitory concentration incubated for 48 hrs by sulforhodamine B assay. The format is functional.
In test [9] the test system is Calf thymus DNA. Nature of the test: Binding affinity to calf thymus DNA assessed as change in enthalpy at temperature of 298 K by Van't Hoff plot analysis. Conditions: Bos taurus. The format is nucleic-acid assay.
In the next test the test system is SNB-75. Nature of the test: Antiproliferative activity against human SNB-75 cells assessed as cell growth inhibition by measuring lethal concentration incubated for 48 hrs by sulforhodamine B assay. It is filed as functional. As to conditions: read-out: LC50 (the source's name). The method, boiled down:
as §1

In the next test the test system is EKVX. Nature of the test: Growth inhibition against human EKVX cells assessed as total growth inhibitory concentration incubated for 48 hrs by sulforhodamine B assay. It is filed as functional.
The subject of another test is RXF 393. Nature of the test: Antiproliferative activity against human RXF 393 cells assessed as cell growth inhibition by measuring lethal concentration incubated for 48 hrs by sulforhodamine B assay. The format is functional. As to conditions: read-out: LC50 (the source's name).
Test [10] deals with Calf thymus DNA. Nature of the test: Binding affinity to calf thymus DNA assessed as quenching constant at temperature of 308 K by fluorescence spectroscopic method. The format is nucleic-acid assay. Conditions: Bos taurus.
For test [11], the system named is SF-295. Briefly: Antiproliferative activity against human SF-295 cells assessed as cell growth inhibition by measuring lethal concentration incubated for 48 hrs by sulforhodamine B assay. It is filed as functional. Conditions: read-out: LC50 (the source's name).
For test [12], the system named is K562. Nature of the test: Antiproliferative activity against human K562 cells assessed as cell growth at 0.0000001 M incubated for 48 hrs by SRB assay relative to control. As to conditions: dose 100 nM, read-out: Activity. The format is functional.
Test [13] deals with Calf thymus DNA. Briefly: Binding affinity to calf thymus DNA assessed as gibbs free energy change at temperature of 318 K by Van't Hoff plot analysis. It is filed as nucleic-acid assay. Conditions: Bos taurus.
For another test, the system named is SF-539. Briefly: Antiproliferative activity against human SF-539 cells assessed as cell growth inhibition by measuring lethal concentration incubated for 48 hrs by sulforhodamine B assay. It is filed as functional. As to conditions: read-out: LC50 (the source's name).
Test [14] relates to Calf thymus DNA. Briefly: Binding affinity to calf thymus DNA assessed as change in entropy at temperature of 298 K by Van't Hoff plot analysis. Conditions: Bos taurus. It is filed as nucleic-acid assay.
A further test deals with SK-MEL-28. Briefly: Growth inhibition against human SK-MEL-28 cells assessed as total growth inhibitory concentration incubated for 48 hrs by sulforhodamine B assay. The format is functional.
The test system of a further test is HOP-62. Nature of the test: Growth inhibition against human HOP-62 cells assessed as total growth inhibitory concentration incubated for 48 hrs by sulforhodamine B assay. It is filed as functional.
Test [15] has as its system K562. Nature of the test: Growth inhibition against human K562 cells incubated for 48 hrs by sulforhodamine B assay. It is filed as functional.
A further test relates to UO-31. Nature of the test: Antiproliferative activity against human UO-31 cells assessed as cell growth at 0.0001 M incubated for 48 hrs by SRB assay relative to control. Conditions: read-out: Activity. The format is functional.
Test [16] has as its system NCI/ADR-RES. Nature of the test: Growth inhibition against human NCI/ADR-RES cells assessed as total growth inhibitory concentration incubated for 48 hrs by sulforhodamine B assay. The format is functional.
A further test concerns OVCAR-4. Nature of the test: Growth inhibition against human OVCAR-4 cells incubated for 48 hrs by sulforhodamine B assay. The format is functional.
For test [17], the system named is SF-295. Briefly: Growth inhibition against human SF-295 cells assessed as total growth inhibitory concentration incubated for 48 hrs by sulforhodamine B assay. It is filed as functional.

Consider `COc1ccc(-c2cn3ccnc3c(-c3ccc4ncn(C5CCCCC5)c4c3)n2)cc1`, for which the Kq was 0.73 10^12/M/s with Calf thymus DNA [1] and 1.68 10^12/M/s in the test with Calf thymus DNA [10]. Also, the deltaG in the test with Calf thymus DNA [2] was -33.1 kJ/mol; in the test with Calf thymus DNA [13], -15.9 kJ/mol. In addition, the growth at 100 µM is 3% in the test on NCI/ADR-RES [3], 31% in the test on SN12C and 26% in the test on UO-31. Moreover, the results for the KSV in the test on Calf thymus DNA [4] and in the test on Calf thymus DNA [6] were 1.68 10^4/M and 0.73 10^4/M, respectively. The CC50 with UACC-257, in the test with SK-MEL-5, in the test with SNB-75, in the test with RXF 393, in the test on SF-295 [11] and with SF-539 was above 100 µM in each case. The growth at 10 µM with MOLT-4 was found to be 13%; in the test with SW-620 [8], 29%. In addition, the TGI in the test with SW-620 [5], in the test on HCT-15, with M14, in the test with EKVX, in the test with SK-MEL-28 and with HOP-62 was above 100 µM in each case. Also, the Activity in the test with Calf thymus DNA [7] stood at 60%. Further, in the test with Calf thymus DNA [9], the deltaH was -290 kJ/mol. In addition, in the test on K562 [12], the growth at 0.1 µM was 92%. The deltaS in the test on Calf thymus DNA [14] was -206 cal/mol/K. In the test with K562 [15], this molecule returned a GI50 of 0.422 µM.
Regarding `c1ccc(Cn2cnc3ccc(-c4nc(-c5ccc6c(c5)ncn6C5CCCCC5)cn5ccnc45)cc32)cc1`, the TGI with NCI/ADR-RES [16] worked out at 5.43 µM; with SF-295 [17], 2.98 µM. In the test on OVCAR-4, growth was halved (GI50) at 3.06 µM.
